Here are results for four compounds from ChEMBL document CHEMBL1121729, “N*-N*-S* tridentate ligand system as potential antitumor agents” (1981).

The subject of test [1] is P388. Put plainly: Antitumor activity against P-388 lymphocytic leukemia implanted CDF1 mice to that of control when 100 mg/kg compound administered. The class given is functional, Mus musculus. An outline of the steps: (§1)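 CDF1 mice given 10^6 P-388 lymphocytic leukemia cells ip on day 0; drug given ip as a suspension in klucel or in saline plus Tween 80 on days 1, 5 and 9, starting 24 h after tumor transplantation; six mice per group. Read-outs are treated/control (T/C, %) and body weight change in g as treated/control.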

Test [2] concerns P388. In words: Antitumor activity against P-388 lymphocytic leukemia implanted CDF1 mice to that of control when 200 mg/kg compound administered. In kind it is functional, Mus musculus. The method, boiled down:
as §1

Test [3] deals with P388. In words: Antitumor activity against P-388 lymphocytic leukemia implanted CDF1 mice to that of control when 400 mg/kg compound administered. The class given is functional, Mus musculus. An outline of the steps: as §1
Test [4] deals with P388. In words: Change in body weight of P-388 lymphocytic leukemia implanted CDF1 mice to that of control when 200 mg/kg compound administered; T/C= 2.1/1.3. The class given is functional, Mus musculus. The method, boiled down:
as §1

In test [5] the test system is P388. Put plainly: Change in body weight of P-388 lymphocytic leukemia implanted CDF1 mice to that of control when 400 mg/kg compound administered; T/C= 0.8/1.3. In kind it is functional, Mus musculus. An outline of the steps:
as §1

Test [6] has as its system P388. In words: Change in body weight of P-388 lymphocytic leukemia implanted CDF1 mice to that of control when 100 mg/kg compound administered; T/C= 3.3/1.3. The class given is functional, Mus musculus. The method, boiled down:
as §1

The subject of test [7] is P388. Put plainly: Change in body weight of P-388 lymphocytic leukemia implanted CDF1 mice to that of control when 200 mg/kg compound administered; T/C= 1.1/5. In kind it is functional, Mus musculus. The method, boiled down:
as §1

In test [8] the test system is P388. Put plainly: Change in body weight of P-388 lymphocytic leukemia implanted CDF1 mice to that of control when 400 mg/kg compound administered; T/C= -2.5/5. The class given is functional, Mus musculus. An outline of the steps:
as §1

For test [9], the system named is P388. In words: Change in body weight of P-388 lymphocytic leukemia implanted CDF1 mice to that of control when 100 mg/kg compound administered; T/C= 1.5/5. The class given is functional, Mus musculus. The method, boiled down: as §1
Test [10] relates to L1210. In words: Growth inhibition of cultured L-1210 cells after 48-h exposure to compound at 1.6 x 10E-8 M/mL in trail 1. The class given is functional. The following applies: Mus musculus, L1210, 48 h.
The test system of test [11] is L1210. Put plainly: Growth inhibition of cultured L-1210 cells after 48-h exposure to compound at 1.6 x 10E-8 M/mL in trail 2. The class given is functional. Conditions: Mus musculus, L1210, 48 h.
The subject of test [12] is L1210. In words: Growth inhibition of cultured L-1210 cells after 48-h exposure to compound at 4 x 10E-9 M/mL in trail 1. The class given is functional. Conditions: Mus musculus, L1210, 48 h.
Test [13] has as its system P388. In words: Change in body weight of P-388 lymphocytic leukemia implanted CDF1 mice to that of control when 200 mg/kg compound administered; T/C=1.5/0.5. The class given is functional, Mus musculus. The method, boiled down:
as §1

Test [14] relates to P388. Put plainly: Change in body weight of P-388 lymphocytic leukemia implanted CDF1 mice to that of control when 400 mg/kg compound administered; T/C= -0.8/5. The class given is functional, Mus musculus. An outline of the steps: as §1
The subject of test [15] is Sarcoma-180. In words: Growth inhibition of cultured Sarcoma 180 cells after 48-h exposure to compound at 1.6 x 10E-8 M/mL in trail 1. The class given is functional. Conditions: Mus musculus, Sarcoma-180, 48 h.
Test [16] has as its system Sarcoma-180. In words: Growth inhibition of cultured Sarcoma 180 cells after 48-h exposure to compound at 1.6 x 10E-8 M/mL in trail 2. The class given is functional. The following applies: Mus musculus, Sarcoma-180, 48 h.
Test [17] deals with Sarcoma-180. In words: Growth inhibition of cultured Sarcoma cells after 48-h exposure to compound at 4 x 10E-9 M/mL in trail 1. The class given is functional. The following applies: Mus musculus, Sarcoma-180, 48 h.
For test [18], the system named is Sarcoma-180. In words: Growth inhibition of cultured Sarcoma cells after 48-h exposure to compound at 4 x 10E-9 M/mL in trail 2. The class given is functional. Conditions: Mus musculus, Sarcoma-180, 48 h.
The subject of test [19] is L1210. In words: Growth inhibition of cultured L-1210 cells after 48-h exposure to compound at 4 x 10E-9 M/mL in trail 2. The following applies: Mus musculus, L1210, 48 h. The class given is functional.
The subject of test [20] is P388. Put plainly: Change in body weight of P-388 lymphocytic leukemia implanted CDF1 mice to that of control when 100 mg/kg compound administered; T/C=1.5/0.5. The class given is functional, Mus musculus. The method, boiled down: as §1
For test [21], the system named is P388. Put plainly: Antitumor activity against P-388 lymphocytic leukemia implanted CDF1 mice to that of control when 400 mg/kg compound administered; toxic. In kind it is functional, organism-based. Set-up: dose 400 mg/kg. Conditions: Mus musculus. The method, boiled down: as §1
For test [22], the system named is P388. Put plainly: Change in body weight of P-388 lymphocytic leukemia implanted CDF1 mice to that of control when 200 mg/kg compound administered; T/C= 1/1.3. The class given is functional, Mus musculus. An outline of the steps: as §1
Test [23] deals with P388. Put plainly: Change in body weight of P-388 lymphocytic leukemia implanted CDF1 mice to that of control when 100 mg/kg compound administered; T/C= -0.2/1.3. The class given is functional, Mus musculus. An outline of the steps: as §1

On to `CN(C)C(=S)c1cccc(-c2ccccn2)n1`, for which the T/C is reported as 95% in [1], 95% in test [2] and 91% in test [3]. The Change in weight in test [4] is listed as 2.1; in test [5], 0.8; in [6], 3.3.
As for `NC(=S)c1ccc2ccc3cccnc3c2n1`, the T/C is recorded as 100% in test [1], 106% in test [2] and 112% in test [3]. Besides, the Change in weight in [7] is on record as 1.1; in [8], -2.5; in [9], 1.5.
In the case of `NC(=S)c1cccc(-c2ccccn2)n1`, the inhibition at 0.016 µM was 95% in test [10], 93% in test [11], 85% in test [15] and 60% in test [16]. For the same compound, the inhibition at 0.004 µM was determined as 51% in test [12], 35% in test [17], 10% in [18] and 32% in test [19]. In addition, the results for the T/C in [1], in test [2] and in test [3] were 112%, 125% and 143%, respectively. In addition, the Change in weight in test [13] is 1.5; in [14], -0.8; in test [20], 1.5.
With `C/N=C(/S)c1cccc(-c2ccccn2)n1`, the T/C is 91% in test [1], 83% in test [2] and “Toxic” in [21]. In addition, the results for the Change in weight in [22] and in test [23] were 1 and -0.2, respectively.
